# Reference: PubChem BioAssay AID624067 (The Scripps Research Institute Molecular Screening Center, 2012)
# pIC50: −log10 of the molar value. Several values for one entry are separate records, joined by “and”; a condition that tells them apart may be missing. Equal values may be shown once.
# Target: Insulin-degrading enzyme (Homo sapiens) (UniProt P14735)
# Assay: WT IDE enzyme inhibition, cell-free – biochemical, fluorescence polarization, run by assay provider, counter-screen for IDE inhibitor project, late-stage follow-up (AID 624067)
# Conditions: recombinant IDE, FAbetaB cleavage;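 active = IC50 at or below 10 µM; inactive = IC50 above 10 µM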
# How it was run: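 Assay system: Recombinant WT human IDE | Schedule: Enzyme reaction at 22 °C | Doses: 10 semi-log points, top 100 µM | Benchmarks: High control Ii1 | Technique: Fluorescence polarization, 485/525 nm, avidin capture | Medium: HEPES pH 7.4, NaCl, MgCl2, 0.1% BSA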
# Sequence of Insulin-degrading enzyme (Homo sapiens) (P14735 whole entry, looked up): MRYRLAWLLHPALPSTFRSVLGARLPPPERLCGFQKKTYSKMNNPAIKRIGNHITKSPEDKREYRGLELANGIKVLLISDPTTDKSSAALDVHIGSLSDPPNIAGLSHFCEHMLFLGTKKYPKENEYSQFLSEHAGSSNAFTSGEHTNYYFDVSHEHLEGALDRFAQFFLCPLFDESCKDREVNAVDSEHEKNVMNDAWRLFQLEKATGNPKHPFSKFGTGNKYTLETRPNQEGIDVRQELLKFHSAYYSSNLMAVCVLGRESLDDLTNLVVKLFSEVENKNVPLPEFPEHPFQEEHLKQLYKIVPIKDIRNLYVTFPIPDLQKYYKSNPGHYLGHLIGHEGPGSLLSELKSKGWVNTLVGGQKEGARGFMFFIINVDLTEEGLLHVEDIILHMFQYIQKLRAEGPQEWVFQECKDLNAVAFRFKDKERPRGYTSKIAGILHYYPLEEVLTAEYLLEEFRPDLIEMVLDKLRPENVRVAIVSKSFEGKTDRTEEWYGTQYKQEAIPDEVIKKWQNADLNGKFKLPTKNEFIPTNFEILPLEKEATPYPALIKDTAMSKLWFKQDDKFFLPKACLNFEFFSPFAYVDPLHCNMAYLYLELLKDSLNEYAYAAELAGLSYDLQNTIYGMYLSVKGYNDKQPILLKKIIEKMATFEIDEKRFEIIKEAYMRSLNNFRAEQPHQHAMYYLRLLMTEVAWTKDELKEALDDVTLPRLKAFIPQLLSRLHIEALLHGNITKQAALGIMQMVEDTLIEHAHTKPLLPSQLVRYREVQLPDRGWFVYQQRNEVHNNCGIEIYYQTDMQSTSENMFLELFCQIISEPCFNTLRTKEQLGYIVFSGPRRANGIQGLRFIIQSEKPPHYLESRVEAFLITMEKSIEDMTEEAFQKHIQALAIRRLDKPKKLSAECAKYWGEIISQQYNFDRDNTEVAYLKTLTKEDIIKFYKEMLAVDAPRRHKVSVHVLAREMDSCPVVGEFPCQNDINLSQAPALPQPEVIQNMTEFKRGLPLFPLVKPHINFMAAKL
pIC50,IC50,Structure (SMILES)
5.85,,O=c1c2ccccc2sn1-c1cc(S(=O)(=O)N2CCOCC2)ccc1N1CCOCC1
5.28,,O=C(Nc1cccc(C(F)(F)F)c1)c1csc(-c2ccncc2)n1
5.41,,Clc1cccc(-c2nnc(SCc3nc4ccccc4[nH]3)n2Cc2ccco2)c1
5.24 and 5.05,,Cc1cccc(-c2nnc(SCc3nc4ccccc4[nH]3)n2Cc2ccco2)c1
,1.9 µM and > 33 µM (inactive),COc1ccc(C(=O)N2CCN(C(=O)C3COc4ccccc4O3)CC2)cc1OC (stereo not given)
